Holding throughout (assay type): functional
One test concerns Pseudomonas aeruginosa. Kind of test: In vitro minimum inhibitory concentration required to produce antibacterial activity against Pseudomonas aeruginosa ATCC 27853. A digest of the protocol:
(§1)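 Two-fold agar dilution on Mueller-Hinton agar. Overnight broth cultures diluted in fresh broth to […]; 10⁴ CFU/spot applied by inoculating apparatus onto plates with graded drug concentrations. Incubated 18 h at 37 °C; MIC taken as the lowest concentration giving complete growth inhibition.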

Another test concerns Citrobacter freundii. Kind of test: In vitro minimum inhibitory concentration required to produce antibacterial activity against Citrobacter freundii 902. A digest of the protocol: as §1
The subject of test [1] is Staphylococcus aureus. Kind of test: In vitro minimum inhibitory concentration required to produce antibacterial activity against Staphylococcus aureus 743 MRSA. Summed up: as §1
The next test relates to Enterobacter cloacae. Briefly: In vitro minimum inhibitory concentration required to produce antibacterial activity against Enterobacter cloacae 908SSI. A digest of the protocol: as §1
Test [2] relates to Staphylococcus aureus. Kind of test: In vitro minimum inhibitory concentration required to produce antibacterial activity against Staphylococcus aureus 887MSSA. A digest of the protocol: as §1
Test [3] relates to Streptococcus pneumoniae. Briefly: In vitro minimum inhibitory concentration required to produce antibacterial activity against Streptococcus pneumoniae 1/37(pen r). Summed up:
as §1

Test [4] has as its system Streptococcus pneumoniae. Briefly: Minimum inhibitory concentration for antibacterial activity against Streptococcus pneumoniae Q19 (pen s). A digest of the protocol: as §1
The subject of another test is Escherichia coli. Briefly: In vitro minimum inhibitory concentration required to produce antibacterial activity against Escherichia coli 25922. A digest of the protocol:
as §1

In the next test the test system is Enterococcus faecalis. Kind of test: In vitro minimum inhibitory concentration required to produce antibacterial activity against Enterococcus faecalis ATCC 29212. Summed up:
as §1

In brackets after ≈: the same amount, converted by molar mass.

In the case of `Nc1nc(/C(=N/O)C(=O)N[C@@H]2C(=O)N3C(C(=O)O)=C(/C=C4\CCN(c5ccccc5)C4=O)CS[C@H]23)cs1`, the MIC with Pseudomonas aeruginosa was determined as 16 µg/mL (≈ 29.6 µM); against Citrobacter freundii it was 0.25 µg/mL (≈ 0.462 µM); against Staphylococcus aureus [1] it was 8 µg/mL (≈ 14.8 µM); with Enterobacter cloacae, 0.5 µg/mL (≈ 0.925 µM); in the test on Staphylococcus aureus [2], 0.5 µg/mL (≈ 0.925 µM); in the test on Streptococcus pneumoniae [3] it was 2 µg/mL (≈ 3.7 µM). Moreover, the results for the MIC against Streptococcus pneumoniae [4], against Escherichia coli and with Enterococcus faecalis were 0.06 µg/mL (≈ 0.111 µM), 0.25 µg/mL (≈ 0.462 µM) and 0.25 µg/mL (≈ 0.462 µM), respectively.

With `Nc1nc(/C(=N/O)C(=O)N[C@@H]2C(=O)N3C(C(=O)O)=C(/C=C4\CN(c5ccccc5)C4=O)CS[C@H]23)cs1`, the MIC is 16 µg/mL (≈ 30.4 µM) against Pseudomonas aeruginosa; 1 µg/mL (≈ 1.9 µM) in the test on Citrobacter freundii; 8 µg/mL (≈ 15.2 µM) against Staphylococcus aureus [1]; 2 µg/mL (≈ 3.8 µM) with Enterobacter cloacae; 0.5 µg/mL (≈ 0.95 µM) in the test with Staphylococcus aureus [2]; 4 µg/mL (≈ 7.6 µM) against Streptococcus pneumoniae [3]. For the same compound, the MIC with Streptococcus pneumoniae [4] was determined as 0.5 µg/mL (≈ 0.95 µM); in the test on Escherichia coli, 1 µg/mL (≈ 1.9 µM); against Enterococcus faecalis it was 0.25 µg/mL (≈ 0.475 µM).

With `Nc1nc(/C(=N/O)C(=O)N[C@@H]2C(=O)N3C(C(=O)O)=C(/C=C4\CCNC4=O)CS[C@H]23)cs1`, the MIC was over 16 µg/mL with Pseudomonas aeruginosa; 0.5 µg/mL (≈ 1.08 µM) in the test with Citrobacter freundii; 8 µg/mL (≈ 17.2 µM) against Staphylococcus aureus [1]; 0.5 µg/mL (≈ 1.08 µM) against Enterobacter cloacae; 1 µg/mL (≈ 2.15 µM) in the test with Staphylococcus aureus [2]; 2 µg/mL (≈ 4.31 µM) with Streptococcus pneumoniae [3]. Further, the values for the MIC in the test on Streptococcus pneumoniae [4], in the test on Escherichia coli and against Enterococcus faecalis were 0.06 µg/mL (≈ 0.129 µM), at most 0.06 µg/mL and 2 µg/mL (≈ 4.31 µM), respectively.

`Nc1nc(/C(=N/O)C(=O)N[C@@H]2C(=O)N3C(C(=O)O)=C(/C=C4\CCN(c5cccc([N+](=O)[O-])c5)C4=O)CS[C@H]23)cs1`: the MIC with Pseudomonas aeruginosa is 16 µg/mL (≈ 27.3 µM); against Citrobacter freundii, 0.12 µg/mL (≈ 0.205 µM); against Staphylococcus aureus [1] it was 4 µg/mL (≈ 6.83 µM); in the test with Enterobacter cloacae, 0.25 µg/mL (≈ 0.427 µM); against Staphylococcus aureus [2] it was 0.5 µg/mL (≈ 0.854 µM); in the test on Streptococcus pneumoniae [3], 2 µg/mL (≈ 3.42 µM). In addition, the MIC against Streptococcus pneumoniae [4] is at most 0.06 µg/mL; against Escherichia coli, 0.12 µg/mL (≈ 0.205 µM); with Enterococcus faecalis, 0.12 µg/mL (≈ 0.205 µM).

For `C#CCN1CC/C(=C\C2=C(C(=O)O)N3C(=O)[C@@H](NC(=O)/C(=N\O)c4csc(N)n4)[C@H]3SC2)C1=O`, the MIC in the test with Pseudomonas aeruginosa amounted to 8 µg/mL (≈ 15.9 µM); against Citrobacter freundii, 0.12 µg/mL (≈ 0.239 µM); against Staphylococcus aureus [1], 4 µg/mL (≈ 7.96 µM); in the test with Enterobacter cloacae, 1 µg/mL (≈ 1.99 µM); in the test with Staphylococcus aureus [2], 1 µg/mL (≈ 1.99 µM); in the test on Streptococcus pneumoniae [3], 2 µg/mL (≈ 3.98 µM). The minimal inhibitory concentration (MIC) with Streptococcus pneumoniae [4] was at most 0.06 µg/mL; in the test with Escherichia coli it was at most 0.06 µg/mL; in the test with Enterococcus faecalis, 1 µg/mL (≈ 1.99 µM).

On to `Nc1nc(/C(=N/O)C(=O)N[C@@H]2C(=O)N3C(C(=O)O)=C(/C=C4/CN(c5ccccc5)C4=O)CS[C@H]23)cs1`, for which the MIC in the test on Pseudomonas aeruginosa was determined as 16 µg/mL (≈ 30.4 µM); against Citrobacter freundii, 4 µg/mL (≈ 7.6 µM); in the test with Staphylococcus aureus [1] it was 2 µg/mL (≈ 3.8 µM); against Enterobacter cloacae, 4 µg/mL (≈ 7.6 µM); in the test with Staphylococcus aureus [2], 0.12 µg/mL (≈ 0.228 µM); against Streptococcus pneumoniae [3], 2 µg/mL (≈ 3.8 µM). Also, the MIC was determined as 0.12 µg/mL (≈ 0.228 µM) against Streptococcus pneumoniae [4], 2 µg/mL (≈ 3.8 µM) in the test with Escherichia coli and 0.5 µg/mL (≈ 0.95 µM) in the test with Enterococcus faecalis.

With `COc1cccc(CN2CC/C(=C\C3=C(C(=O)O)N4C(=O)[C@@H](NC(=O)/C(=N\O)c5csc(N)n5)[C@H]4SC3)C2=O)c1`, the MIC in the test with Pseudomonas aeruginosa is over 32 µg/mL; against Citrobacter freundii it was 2 µg/mL (≈ 3.42 µM); in the test on Staphylococcus aureus [1], 8 µg/mL (≈ 13.7 µM); with Enterobacter cloacae, 4 µg/mL (≈ 6.84 µM); in the test with Staphylococcus aureus [2], 1 µg/mL (≈ 1.71 µM); against Streptococcus pneumoniae [3] it was 1 µg/mL (≈ 1.71 µM). Moreover, the values for the minimum inhibitory concentration (MIC) against Streptococcus pneumoniae [4], with Escherichia coli and in the test on Enterococcus faecalis were at most 0.06 µg/mL, 2 µg/mL (≈ 3.42 µM) and 1 µg/mL (≈ 1.71 µM), respectively.

As to `Nc1nc(/C(=N/O)C(=O)N[C@@H]2C(=O)N3C(C(=O)O)=C(/C=C4\CCN(C5CC5)C4=O)CS[C@H]23)cs1`, the minimum inhibitory concentration (MIC) against Pseudomonas aeruginosa came to 8 µg/mL (≈ 15.9 µM); with Citrobacter freundii it was 0.12 µg/mL (≈ 0.238 µM); against Staphylococcus aureus [1] it was 8 µg/mL (≈ 15.9 µM); in the test on Enterobacter cloacae, 0.12 µg/mL (≈ 0.238 µM); with Staphylococcus aureus [2], 1 µg/mL (≈ 1.98 µM); against Streptococcus pneumoniae [3] it was 2 µg/mL (≈ 3.96 µM). Besides, the minimal inhibitory concentration (MIC) against Streptococcus pneumoniae [4] was 0.03 µg/mL (≈ 0.0595 µM); in the test on Escherichia coli it was at most 0.06 µg/mL; against Enterococcus faecalis, 1 µg/mL (≈ 1.98 µM).

These data come from ChEMBL document CHEMBL1129566 (J Med Chem, 1996).
